Compound activity (PubChem BioAssay)
SKN-1 block: inhibitors of C. elegans SKN-1 | C. elegans VP596 Pgst-4::GFP/RFP ratio, acrylamide-induced, 24 h | inhibition, % at 21.8 µM | actives 0.49% (n = 360,000);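 active = interference check ratio from 0.5 to 1.5 plus GFP to RFP signal ratio inhibition reaching or exceeding a fixed threshold, cut at about 30% in these data, passing the limit was not always enough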
Myeloid diff MLP: promotes myeloid progenitor differentiation | actives 1% (n = 360,000) | AID 624256 | calls only at 10 µM | ER-HoxA9 myeloid progenitors, lysozyme-GFP differentiation, flow cytometry;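 active = normalized GFP-positive differentiation at or above the plate's own cutoff, the solvent-only control mean plus 3 SD; inconclusive = no clear call, values can overlap the other calls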;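 note: cells exposed to compound for four days before flow analysis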
GRK2 inh: blocks RNA aptamer binding to human GRK2; bead flow cytometry, FAM-aptamer displacement from GRK2; inhibition of aptamer binding, % at 10 µM; actives 0.59% (n = 330,000); AID 488847;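 active = inhibition of aptamer binding above 40%, roughly 3 SD of noise, on plates passing a quality check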;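 note: median bead fluorescence of bound FAM aptamer so fluorescent compounds give negative values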
Rin1-Abl PPI inh: inhibitors of human Rin1-Abl protein interaction; TR-FRET Rin1/Abl binding, biochemical; inhibition, % at 7.35 µM; actives 0.4% (n = 360,000); AID 588664; in the data active = inhibition above about 5%, passing the limit was not always enough
Rce1 inh: yeast Ras-converting enzyme inhibition. yeast membranes, quenched prenylated peptide cleavage fluorescence. actives 0.27% (n = 290,000). AID 2563. Q03530. calls only;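 active = fall in fluorescence gain of 50% or more versus controls, with final raw signal at or below 3038400; inconclusive = same 50% fall but final raw signal above 3038400; inactive = fall in fluorescence gain under 50%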
T cell HTS: T cell immune modulation candidate; 2C CD8+ T cell-vesicle binding, flow cytometry; hits give low values; response (vesicle binding), % at 7 µM; actives 0.068% (n = 330,000);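 active = response, share of CD8 T cells binding vesicles, and their 90th percentile fluorescence all below set limits, cut at about 80% in these data, passing the limit was not always enough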;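 note: values below 100% mean blocked vesicle binding to the CD8+ T cells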
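System: murine 2C transgenic CD8+ T lymphocytes; also added: QL9-loaded Drosophila micro-vesicles; times: binding 1.5 h at 37 °C; measured by: flow cytometry, PE anti-B7-1 (FL2) versus Alexa647 anti-CD8 (FL8), PFA-fixed; control set: Peptide-free naked vesicles (low) and QL9 vesicles with 0.7% DMSO vehicle (high)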
Myeloid diff CP1: promotes myeloid progenitor differentiation; actives 2% (n = 2,300); shares compounds with Myeloid diff MLP; ER-HoxA9 myeloid progenitors, GFP/Mac1 double-positive flow; calls only; AID 651706;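 active = share of green or green-and-red cells above 9 and 9% in run 1 or 4 and 3% in run 2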
GFP autofluor: compound fluorescence in myeloid differentiation counter-screen; shares compounds with Myeloid diff MLP; ER-HoxA9 myeloid progenitors, no estrogen, GFP autofluorescence flow cytometry; vehicle wells 0%, positive control 100%; fluorescence response, % (no concentration beside the values); actives 7.4% (n = 2,300); AID 651707;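 active = over 5% cells positive for green fluorescent reporter, or over 2% positive for both it and APC stain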
A number is an active result; . = inactive; ? = inconclusive; / = not tested or not shown; + = active, no number. Shown are actives, neighbours in structure and some others; about 2.6% of the full set was active somewhere.

SMILES	SKN-1 block	Myeloid diff MLP	GRK2 inh	Rin1-Abl PPI inh	Rce1 inh	T cell HTS	Myeloid diff CP1	GFP autofluor
COc1ccc(-c2nc(=S)c3c(n2CCN2CCOCC2)CC(C)(C)OC3)cc1	.	.	.	.	.	.	/	/
Cc1nc2nc(-c3ccccc3)[nH]n2c(=O)c1C	.	.	.	.	.	.	.	.
CCCCC(=O)OCC(=O)c1cc(C)n(-c2c(C)n(C)n(-c3ccccc3)c2=O)c1C	.	.	.	.	.	.	.	.
OC1CCNC(=S)N1c1ccccc1 (centres undefined)	.	+	.	.	.	.	.	.
CC(C)c1ccc(CNc2ccc([N+](=O)[O-])cn2)cc1	.	.	.	.	.	.	/	/
O=C(COc1ccc(Br)cc1)NCc1cn2ccccc2n1	.	.	.	.	.	.	/	/
COc1ccc(C(=O)NC2CCCCCC2)cc1S(=O)(=O)N1CCCc2ccccc21	.	.	.	.	.	.	.	.
Cc1ccc(C)c2sc(N3CCN(C(=O)c4ccc([N+](=O)[O-])o4)CC3)nc12	.	.	.	.	.	.	.	.
COc1ccc2cc(CN(Cc3ccco3)C(c3nnnn3C3CCCCC3)C(C)C)c(=O)[nH]c2c1 (centres undefined)	.	+	.	.	.	.	.	.
CCN(CC)CCOc1nc(C)nc2c1oc1ccccc12	.	.	.	.	.	.	/	/
Cc1cc(C)cc(N2C(N)=NC(N)=NC2c2ccccc2F)c1 (centres undefined)	.	.	.	.	.	.	.	.
CCC(O)(CC)C(=O)N/N=C/c1cc(Br)cc(Br)c1O	.	.	.	.	.	.	/	/
Brc1ccc(C[n+]2ccccc2)cc1	.	?	.	.	.	.	/	/
COc1ccccc1-n1c(CNc2ccc(F)cc2)nnc1SCC(=O)Nc1cc(C)on1	.	.	.	.	.	.	.	.
CC(C)(C)c1ccc(C(=O)N2CCC2(C)C(=O)NCc2cccs2)cc1 (centres undefined)	.	.	/	.	/	/	/	/
CC(/C=N/NC(=O)CSc1n[nH]c(=O)[nH]c1=O)=C\c1ccccc1	.	.	.	.	.	.	.	.
CCn1c(CNC(=O)COc2ccc(C(C)C)cc2)nnc1SCC(=O)Nc1ccc(F)cc1	.	.	.	.	.	.	.	.
CCN1C(=S)SC(=O)C1=C1C=C(C)N(Cc2ccco2)C(C)=C1	.	/	.	.	.	.	/	/
CC(C)(C)c1ccc(C(=O)NC(Cc2ccccc2)C(=O)O)cc1 (centres undefined)	.	.	.	.	.	.	.	.
O=S(=O)(NCc1ccncc1)c1ccc(F)c(F)c1	.	.	/	.	/	/	.	.
O=[N+]([O-])c1ccc(Nc2ccc3ccccc3c2)nc1	.	.	.	.	.	.	/	/
CCOC(=O)c1c(C)[nH]c(C)c1C(=O)COC(=O)/C=C/c1ccccc1[N+](=O)[O-]	.	+	.	.	/	.	.	.
O=C1CCC[C@@H]2C[C@@]3(C[C@@H]4CCN1[C@H]24)Nc1cc(Cl)c(Cl)cc1NC3=NCc1ccccc1	.	.	/	.	/	/	/	/
COc1ccc(CCN2CC(C(=O)NCCc3cn[nH]c3)CCC2=O)cc1 (centres undefined)	.	.	.	.	.	.	/	/
C=C(C)COc1ccc2c(C)c(CC(=O)OC)c(=O)oc2c1C	.	.	.	.	/	.	.	.
SMILES	SKN-1 block	Myeloid diff MLP	GRK2 inh	Rin1-Abl PPI inh	Rce1 inh	T cell HTS	Myeloid diff CP1	GFP autofluor
COc1ccc(N(CC(=O)NCc2ccccc2)S(=O)(=O)c2c(C)n[nH]c2C)cc1	.	.	.	.	.	.	/	/
COc1ccccc1C1N(c2ccc(Cl)cc2)C(=O)C2CCCN21 (centres undefined)	.	+	.	.	.	.	+	.
O=C(Cc1ccccc1)N/N=C/c1cc(Br)c(Br)o1	.	.	.	.	.	.	.	.
CSc1nc(N)c2c(C)c(C)sc2n1	.	.	.	.	.	.	.	.
O=C(CN1CCN(S(=O)(=O)c2ccccc2)CC1)NCc1ccccc1	.	.	.	.	.	.	/	/
Nc1nc(N)c2[nH]cnc2n1	/	/	.	/	.	.	/	/
CCn1c(SCC(=O)OC)nnc1-c1ccncc1	.	.	.	.	.	.	/	/
O=C(Nc1cccc2ncccc12)c1ccc([N+](=O)[O-])o1	.	+	.	.	.	.	.	.
C=C[C@H]1C(C(=O)OCC)=CC[C@@H](c2ccccc2)N1S(=O)(=O)c1ccc(C)cc1	.	.	/	.	/	/	/	/
CCn1c(=O)c(C(=O)NCc2cccnc2)c(O)c2ccccc21	.	.	.	.	.	.	.	.
Cn1nccc1-c1ccc(C(=O)NCc2ccc(Cl)cc2)c2occc12	.	.	/	.	/	/	/	/
COc1ccccc1NC(=S)N(Cc1ccco1)Cc1cc2cc(C)cc(C)c2[nH]c1=O	.	.	.	.	.	.	.	.
Cc1cc(C)cc(NC(=O)C2CCCC2)c1	.	+	.	.	.	.	.	.
CCCCn1nc(NC(=O)CCC)c2cc3cc(OC)ccc3nc21	.	.	.	.	.	.	.	.
Cc1ccc2c(c1)S/C(=C\c1cccc[n+]1C)N2CCO	.	+	.	.	.	.	.	68
CC1=NC(C)(C)CC2CCC(O)C12 (centres undefined)	.	.	/	.	/	/	/	/
Cc1ccc(S(=O)(=O)N2CCOCC2)cc1C(=O)Nc1ccc2c(c1)OCCO2	.	.	.	.	/	.	/	/
Cc1ccc(Nc2nnc(SCC(=O)NC3CCS(=O)(=O)C3)s2)c(C)c1 (centres undefined)	.	.	.	.	.	.	.	5.9
CCc1ccc(CNC(=O)CCc2nnc(Cc3cccc(C(F)(F)F)c3)o2)nc1	.	+	.	.	.	.	.	.
Cc1nc2ccccc2nc1OCc1ccc([N+](=O)[O-])cc1	.	.	.	.	.	.	/	/
O=C(Nc1cccc(-c2nc3cccnc3s2)c1)c1ccco1	.	.	.	.	.	.	/	/
CCc1ccccc1NC(=O)CN(C1CCCCC1)S(C)(=O)=O	.	.	/	.	.	.	/	/
CC1=Nc2ccc3ccccc3c2C1(C)C	.	+	.	.	.	.	.	.
